This assay deals with Vaccinia virus. Kind of assay: Minimum inhibitory concentration (MIC) required to reduce vaccinia virus induced cytopathogenicity in primary rabbit kidney cell cultures. In kind it is functional. As to conditions: Orthopoxvirus vaccinia. In short, it runs like this:
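Primary rabbit kidney cell cultures were infected with virus and treated with compound. The MIC is the concentration that reduces virus-induced cytopathogenicity by 50%. Cytotoxicity was scored as microscopically visible alteration of normal cell morphology, with 400 μg/mL the highest concentration tested.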
In general terms: Damage to the host cells serves as the signal in cytopathic effect assays.

Converted amounts (≈) assume the structure as drawn.

`O=c1[nH]c(=O)n(C2CC(O)C(CO)C2)cc1/C=C/I` (configuration not stated) yielded an MIC50 of 300 µg/mL (≈ 793 µM). The compound `Nc1nc(=O)n(C2CC(O)C(CO)C2)cc1/C=C/Br` (configuration not stated) displayed an MIC50 above 200 µg/mL. The compound `O=c1[nH]c(=O)n([C@H]2C[C@H](O)[C@@H](CO)O2)cc1/C=C/I` yielded an MIC50 of 7 µg/mL (≈ 18.4 µM). As to `O=c1[nH]c(=O)n([C@@H]2C[C@H](CO)[C@@H](O)C2)cc1I`, the MIC50 came out at 20 µg/mL (≈ 56.8 µM). Compound `NC1NC(=O)N([C@H]2C[C@H](O)[C@@H](CO)O2)C=C1/C=C/Br` (some centres not stated) yielded an MIC50 of 200 µg/mL (≈ 598 µM). For `O=c1[nH]c(=O)n([C@H]2C[C@@H](CO)[C@H](O)C2)cc1/C=C/Br`, the MIC50 came out at 300 µg/mL (≈ 906 µM). `O=c1[nH]c(=O)n([C@H]2C[C@H](O)[C@@H](CO)O2)cc1I` [IDOXURIDINE] returned an MIC50 of 0.2 µg/mL (≈ 0.565 µM).

For the origin of these results see ChEMBL document CHEMBL1123080, “Synthesis and antiviral activity of the carbocyclic analogues of (E)-5-(2-halovinyl)-2'-deoxyuridines and (E)-5-(2-halovinyl)-2'-deoxycytidines” (1985).
